This note sets out measurements from ChEMBL document CHEMBL3414544, “PAINS in the assay: chemical mechanisms of assay interference and promiscuous enzymatic inhibition observed during a sulfhydryl-scavenging HTS” (J Med Chem, 2015).

For series [1], the target named is T1, Histone acetyltransferase RTT109 (Saccharomyces cerevisiae (strain ATCC 204508 / S288c) (Baker's yeast), UniProt Q07794).
T1 sequence (Q07794 whole entry): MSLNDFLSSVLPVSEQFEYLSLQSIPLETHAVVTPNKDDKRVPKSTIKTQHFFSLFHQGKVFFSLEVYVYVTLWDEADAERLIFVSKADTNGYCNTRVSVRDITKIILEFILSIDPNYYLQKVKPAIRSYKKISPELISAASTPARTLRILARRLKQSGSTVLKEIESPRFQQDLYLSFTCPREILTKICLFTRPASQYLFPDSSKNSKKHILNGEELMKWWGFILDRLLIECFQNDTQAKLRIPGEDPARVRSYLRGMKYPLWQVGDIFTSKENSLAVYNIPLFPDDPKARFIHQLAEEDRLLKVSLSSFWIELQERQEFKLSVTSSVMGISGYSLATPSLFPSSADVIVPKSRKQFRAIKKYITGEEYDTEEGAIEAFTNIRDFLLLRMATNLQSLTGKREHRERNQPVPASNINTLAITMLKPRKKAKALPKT
Put plainly: Inhibition of Vps75-stimulated recombinant Saccharomyces cerevisiae histone acetyltransferase Rtt109 using Asf1-dH3-H4 as substrate assessed as coenzyme A production after 45 mins by CPM based HTS assay. The method in brief:
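Recombinant Rtt109–Vps75 at 50 nM, with Asf1–dH3–H4 as substrate and acetyl-CoA as acetyl donor. Buffer contained freshly prepared 0.01% Triton X-100. The CoA product was detected by fluorescence of its CPM adduct. Plates had Z′ ≥0.5. IC50 came from a four-parameter variable-slope fit.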

For series [2], the target named is T2, Histone acetyltransferase RTT109 (Saccharomyces cerevisiae (strain ATCC 204508 / S288c) (Baker's yeast)) (UniProt Q07794).
T2 sequence (whole entry): T1 sequence (Q07794 whole entry)
Put plainly: Inhibition of Vps75-stimulated recombinant Saccharomyces cerevisiae histone acetyltransferase Rtt109 assessed as H3K56 acetylated product at […] after 45 mins by Slot bolt inhibiton assay.

Series [3] has as its target T2, Histone acetyltransferase RTT109 (Saccharomyces cerevisiae (strain ATCC 204508 / S288c) (Baker's yeast)). Nature of the series: Inhibition of Vps75-stimulated recombinant Saccharomyces cerevisiae histone acetyltransferase Rtt109 assessed as H3K27 acetylated product at […] after 45 mins by Slot bolt inhibiton assay.
Series [4] in a line: Fluorescence quenching assessed as fluorescence signal reduction at 10 uM after 10 mins. The class given is physicochemical. Summed up: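 CPM (20 μM final) and CoA (5 μM final) reacted to completion in assay buffer (stable plateau, usually ~5 min); adduct solution added to wells preplated with compound; shaken 5 min, equilibrated 5 min at room temperature; fluorescence intensity read as percent signal reduction versus DMSO controls. Flagged as quencher at >20% signal reduction at 10 μM final compound.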

Series [5] is described as follows: Fluorescence quenching in HTS buffer assessed as fluorescence signal reduction at 10 uM after 10 mins. The class given is physicochemical.
Series [6] can be described thus: Fluorescence quenching in HTS buffer with […] CoA assessed as fluorescence signal reduction at 10 uM after 10 mins. Type of series: physicochemical.
Series [7] can be described thus: Fluorescence quenching in HTS buffer with 20 uM 7-diethylamino-3-(4'-maleimidyl-phenyl)-4-methylcoumarin assessed as fluorescence signal reduction at 10 uM after 10 mins. The class given is physicochemical.

The structures appear in SMILES notation. Active and inactive are the calls of the source.

`COc1ccc(Cc2nnc(SC3=CS(=O)(=O)c4ccccc43)o2)cc1`: the IC50 in series [1] (read-out: IC50) is 7.1 µM. Besides, the outcome in series [2] and in series [3] was Active. Also, the Activity entry in series [4], in series [5], in series [6] and in series [7] was “Not Active” throughout.

Consider `Nc1ncnc2[nH]c(Sc3c([N+](=O)[O-])cc(Br)c4nsnc34)nc12`, for which the IC50 in series [1] (read-out: IC50) came to 3.2 µM. In addition, the result in series [2] and in series [3] was Active. The Activity result in series [4], in series [5], in series [6] and in series [7] was “Not Active” each time.

Turning to `CC(C)c1ccc(S(=O)(=O)Nc2cc(SCCC(=O)O)c(O)c3ccccc23)cc1`, the IC50 entry in series [1] is recorded as “Not Active”. Moreover, the Activity result in series [4] is listed as “Not Active”; in series [5] it was “Not Active”; in series [6], “Not Active”; in series [7] it was “Active”.

For the compound `CN(C)c1nc(-c2ccccc2)[n+](C)s1.[O-][Cl+3]([O-])([O-])[O-]`, the IC50 in series [1] (read-out: IC50) was 5.3 µM. For the same compound, the result in series [2] and in series [3] was Active. Besides, the Activity entry in series [4], in series [5], in series [6] and in series [7] was “Not Active” throughout.

As to `[Cl-].c1ccc(C[n+]2sc(Nc3ccccc3)nc2-c2ccccc2)cc1`, the IC50 in series [1] (read-out: IC50) stood at 3.1 µM. Also, the Activity entry in series [4], in series [5], in series [6] and in series [7] was “Not Active” each time.

In the case of `O=C1C=CC(=O)N1c1ccc2ccccc2c1`, in series [1] (read-out: IC50), the IC50 amounted to 3.6 µM. The result in series [2] and in series [3] was Active. For the same compound, the Activity result in series [4], in series [5], in series [6] and in series [7] was “Not Active” each time.

Consider `O=C1CC(Sc2nncn2-c2ccccc2)C(=O)N1c1cc(Cl)cc(Cl)c1` (stereo unspecified), for which, in series [1] (read-out: IC50), the half-inhibitory concentration (IC50) stood at 16 µM. Also, the result in series [2] and in series [3] was Active. Also, the Activity entry in series [4], in series [5], in series [6] and in series [7] was “Not Active” in each case.

With `Cc1ccc(S(=O)(=O)C[n+]2sc(N(c3ccccc3)c3ccccc3)nc2-c2ccccc2)cc1.[Cl-]`, the IC50 in series [1] (read-out: IC50) is 26 µM. Besides, the Activity entry in series [4], in series [5], in series [6] and in series [7] was “Not Active” in each case.

Consider `CC(C)(C)c1ccc(S(=O)(=O)Nc2cc(SCC(=O)O)c(O)c3ccccc23)cc1`, for which the IC50 result in series [1] is “Not Active”. For the same compound, the Activity result was “Not Active” in series [4], “Not Active” in series [5], “Not Active” in series [6] and “Active” in series [7].

With `Cc1ccc(S(=O)(=O)C[n+]2sc(N(c3ccccc3)c3ccccc3)nc2-c2ccccc2)cc1.[Br-]`, the IC50 in series [1] (read-out: IC50) was determined as 42 µM. For the same compound, the Activity result in series [4], in series [5], in series [6] and in series [7] was “Not Active” throughout.

For the compound `O=C1C=CC(=O)N1c1ccc(Cl)cc1`, the outcome in series [2] and in series [3] was Active. Also, the Activity entry in series [4], in series [5], in series [6] and in series [7] was “Not Active” each time.

Consider `O=C(O)CSc1cc(NS(=O)(=O)c2cccc([N+](=O)[O-])c2)c2ccccc2c1O`, for which, in series [1], the IC50 result is “Not Active”. Besides, the Activity result was “Not Active” in series [4], “Not Active” in series [5], “Not Active” in series [6] and “Active” in series [7].

On to `COc1cc(-c2nnc(SC3=CS(=O)(=O)c4ccccc43)o2)cc(OC)c1OC`, for which the outcome in series [2] and in series [3] was Active. Besides, the Activity result in series [4], in series [5], in series [6] and in series [7] was “Not Active” in each case.

`COc1ccc(Nc2nc(-c3ccc(C)cc3)[n+](Cc3ccccc3)s2)cc1.[Cl-]`: the result in series [2] and in series [3] was Active. Besides, the Activity result in series [4], in series [5], in series [6] and in series [7] was “Not Active” each time.

Turning to `Cc1ccc(-c2nc(N(c3ccccc3)c3ccccc3)s[n+]2CS(=O)(=O)c2ccccc2)cc1.[O-][Cl+3]([O-])([O-])[O-]`, the result in series [2] and in series [3] was inactive. Further, the Activity result in series [4], in series [5], in series [6] and in series [7] was “Not Active” throughout.

In the case of `[Br-].c1ccc(Nc2nc(-c3ccccc3)[n+](-c3ccccc3)s2)cc1`, the result in series [2] and in series [3] was Active. The Activity entry in series [4], in series [5], in series [6] and in series [7] was “Not Active” in each case.

For the compound `Cc1cc(C)c(S(=O)(=O)Nc2cc(Br)c(O)c3ccccc23)c(C)c1`, the outcome in series [2] and in series [3] was Active. For the same compound, the Activity entry in series [4], in series [5], in series [6] and in series [7] was “Not Active” throughout.

On to `O=S(=O)(Nc1cc(Sc2ccccc2)c(O)c2ccccc12)c1ccccc1`, for which the outcome in series [2] and in series [3] was Active. The Activity entry in series [4], in series [5], in series [6] and in series [7] was “Not Active” in each case.

`CSc1nsc(SC2=CS(=O)(=O)c3ccccc32)n1`: the outcome in series [2] and in series [3] was Active. In addition, the Activity entry in series [4], in series [5], in series [6] and in series [7] was “Not Active” in each case.

Regarding `O=C(O)c1ccc(S(=O)(=O)Nc2cc(Br)c(O)c3ccccc23)cc1`, the result in series [2] and in series [3] was Active. The Activity entry in series [4], in series [5], in series [6] and in series [7] was “Not Active” throughout.

Consider `Cc1ccc(-c2nnc(SC3CC(=O)N(c4ccc5ccccc5c4)C3=O)[nH]2)cc1` (stereo unspecified), for which the result in series [2] and in series [3] was Active. In addition, the Activity entry in series [4], in series [5], in series [6] and in series [7] was “Not Active” each time.

Regarding `COc1ccc(-c2nc(N)s[n+]2-c2ccccc2)cc1.[Cl-]`, the outcome in series [2] and in series [3] was Active. The Activity entry in series [4], in series [5], in series [6] and in series [7] was “Not Active” throughout.

Consider `[Br-].c1ccc(C[n+]2sc(Nc3ccccc3)nc2-c2ccccc2)cc1`, for which the IC50 in series [1] (read-out: IC50) worked out at 3.1 µM. Further, the Activity result in series [4], in series [5], in series [6] and in series [7] was “Not Active” in each case.
